Source: ChEMBL document CHEMBL5226322, “Harnessing the Role of HDAC6 in Idiopathic Pulmonary Fibrosis: Design, Synthesis, Structural Analysis, and Biological Evaluation of Potent Inhibitors” (J Med Chem, 2021)
pIC50: −log10 of the molar value. Values after ≈ are worked out from the molar mass of the structure shown. Active and inactive are the calls of the source. No cut-off for these calls is given here.

What was measured:
[1] = biological target: T1, Protein deacetylase HDAC6 (Homo sapiens, UniProt Q9UBN7); assay: Inhibition of human recombinant HDAC6 using ZMAL (Z-(Ac)Lys-AMC) as fluorogenic substrate incubated for 120 mins by microplate reader assay
T1 sequence (Q9UBN7 whole entry): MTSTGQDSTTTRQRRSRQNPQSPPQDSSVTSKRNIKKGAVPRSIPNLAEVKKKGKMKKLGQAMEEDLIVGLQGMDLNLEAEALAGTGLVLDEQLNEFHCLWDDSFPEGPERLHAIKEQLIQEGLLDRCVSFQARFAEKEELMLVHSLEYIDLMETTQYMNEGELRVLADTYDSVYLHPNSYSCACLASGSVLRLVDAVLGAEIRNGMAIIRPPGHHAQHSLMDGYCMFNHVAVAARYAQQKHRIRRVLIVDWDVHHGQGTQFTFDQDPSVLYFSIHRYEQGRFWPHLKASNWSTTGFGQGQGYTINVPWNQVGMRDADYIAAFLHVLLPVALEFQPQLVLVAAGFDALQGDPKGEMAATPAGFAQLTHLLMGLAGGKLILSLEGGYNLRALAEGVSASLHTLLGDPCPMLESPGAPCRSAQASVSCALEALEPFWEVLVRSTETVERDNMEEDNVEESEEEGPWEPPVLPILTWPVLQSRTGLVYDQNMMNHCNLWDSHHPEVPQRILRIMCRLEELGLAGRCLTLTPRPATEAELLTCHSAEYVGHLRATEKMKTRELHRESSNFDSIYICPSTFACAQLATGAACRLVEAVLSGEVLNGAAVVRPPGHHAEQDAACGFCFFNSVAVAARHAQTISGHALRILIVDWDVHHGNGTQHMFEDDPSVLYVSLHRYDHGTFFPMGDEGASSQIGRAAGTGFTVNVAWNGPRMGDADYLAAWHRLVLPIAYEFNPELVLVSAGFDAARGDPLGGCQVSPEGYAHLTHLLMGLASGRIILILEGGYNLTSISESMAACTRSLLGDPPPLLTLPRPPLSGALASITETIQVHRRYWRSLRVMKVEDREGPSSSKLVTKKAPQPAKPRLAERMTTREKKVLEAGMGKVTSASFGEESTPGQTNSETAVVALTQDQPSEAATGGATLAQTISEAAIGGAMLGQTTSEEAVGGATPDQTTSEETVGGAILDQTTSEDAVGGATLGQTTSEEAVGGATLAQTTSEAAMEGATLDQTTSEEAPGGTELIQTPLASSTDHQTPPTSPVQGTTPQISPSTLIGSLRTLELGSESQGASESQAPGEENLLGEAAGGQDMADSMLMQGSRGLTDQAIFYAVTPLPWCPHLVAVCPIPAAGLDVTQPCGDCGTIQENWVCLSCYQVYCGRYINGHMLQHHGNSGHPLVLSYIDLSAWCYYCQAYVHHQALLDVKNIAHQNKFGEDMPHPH

[2] = Solubility of the compound at pH 3 PBS buffer incubated for 24 hrs by HPLC-UV analysis; type: physicochemical; settings: pH 3, 24 h
Summary of the method: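 Compound from 10 mM DMSO stock diluted to 250 μM (2.5% DMSO), either in 50 mM acetic acid (pH 3.0) or in 50 mM aqueous PBS (pH 7.4). Shaken 24 h at 25 °C, PTFE-filtered and diluted 1:2. Quantified by RP-18 HPLC-UV at 254 nm against a 250 μM standard in MeCN/water. Run in triplicate and averaged.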

[3] = biological target: T2, Protein deacetylase HDAC6 (Homo sapiens) (UniProt Q9UBN7); assay: Inhibition of HDAC6 in human NB-4 cells assessed as increase in acetylation of alpha-tubulin at 5 uM incubated for 30 hrs by western blot analysis; type: cell-based
T2 sequence (whole entry): T1 sequence (Q9UBN7 whole entry)
Summary of the method: (§1)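 Whole lysates (35 μg) and acid-extracted histones (2 μg) run on SDS-PAGE and blotted for acetylated tubulin or acetyl-histone H3; GAPDH or H4 as loading controls.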

Histone deacetylase 1 [4] = biological target: T3, Histone deacetylase 1 (Homo sapiens, UniProt Q13547); assay: Inhibition of HDAC1 in human NB-4 cells assessed as increase in acetylation of histone H3 at 5 uM incubated for 30 hrs by western blot analysis; type: cell-based; summary of the method: as §1
T3 sequence (Q13547 whole entry): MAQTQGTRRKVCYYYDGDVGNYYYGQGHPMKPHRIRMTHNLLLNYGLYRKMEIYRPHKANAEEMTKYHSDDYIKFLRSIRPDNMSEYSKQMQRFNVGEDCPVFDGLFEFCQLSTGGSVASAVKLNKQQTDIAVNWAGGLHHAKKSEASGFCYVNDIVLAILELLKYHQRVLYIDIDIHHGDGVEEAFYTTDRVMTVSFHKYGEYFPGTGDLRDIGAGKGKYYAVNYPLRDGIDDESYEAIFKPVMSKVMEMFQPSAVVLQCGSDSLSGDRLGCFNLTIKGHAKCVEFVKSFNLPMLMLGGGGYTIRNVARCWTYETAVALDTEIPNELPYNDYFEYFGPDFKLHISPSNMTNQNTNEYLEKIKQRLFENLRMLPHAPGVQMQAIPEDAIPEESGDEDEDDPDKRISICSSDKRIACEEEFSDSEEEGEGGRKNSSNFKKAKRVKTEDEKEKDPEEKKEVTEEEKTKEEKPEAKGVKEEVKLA

Histone deacetylase 1 [5] = biological target: T3, Histone deacetylase 1; assay: Inhibition of HDAC1 in human U87 cells assessed as increase in acetylation of histone H3 at 5 uM incubated for 30 hrs by western blot analysis; type: cell-based; summary of the method: as §1
Homo sapiens = organism: Homo sapiens; assay: Inhibition of broncho-sphere formation in IPF patient derived human lung organoid assessed as inhibition of 3D organoid formation at 0.1 to 50 nM incubated for 14 days by Bright-field microscopy analysis; type: functional; settings: dose 0.1-50 nM, time 14.0 day
Summary of the method: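 Airway basal cells from bronchial brushings of IPF patients, 10⁴ cells in Matrigel on transwell inserts with 1:1 BEGM/DMEM. Treated 14 days (1–50 nM per methods; 0.1–50 nM per legend), medium changed every 7 days.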

Airway basal cell = assay: Inhibition of cell proliferation in IPF patient derived human Airway basal cell at 20 to 50 nM incubated for 14 days by MTT assay; type: functional, cell-based; settings: dose 20-50 nM, time 14.0 day
Summary of the method: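 IPF patient airway basal cell 3D organoid cultures (10⁴ cells in Matrigel, 1:1 BEGM/DMEM) treated 14 days at 1–50 nM, medium changed weekly. Proliferation read by colorimetric MTT on day 14. Mean ± SEM of triplicates, n=3; repeated-measures ANOVA/Friedman test. Reported IC50 is the mean of the count-based and MTT-based IC50s.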

[6] = Metabolic stability in human liver microsome assessed as compound remaining at 5 uM in presence of NADPH by HPLC analysis; type: ADME; settings: liver microsomes, read-out: Stability
Summary of the method: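 Compound at 5 μM, added in MeCN, incubated at 37 °C in 100 mM phosphate buffer pH 7.4 with 0.5 mg/mL human liver microsomal protein. Reaction started with an NADPH-generating system (2 mM NADPH, glucose-6-phosphate, G6P dehydrogenase, MgCl2). Stopped with MeCN at time points over 0–60 min. Remaining compound measured by RP-18 HPLC-UV at 254 nm, in triplicate. First-order depletion constant k; CLint = k × incubation volume / microsomal protein.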

Heart [7] = assay: Cardiotoxicity in Langendorff-perfused Sprague-Dawley rat heart assessed as effect on HR at 0.1 uM by ECG analysis (reference value: 235.7 +/-8.3 bpm); type: toxicity, tissue-based
Heart [8] = assay: Cardiotoxicity in Langendorff-perfused Sprague-Dawley rat heart assessed as effect on RR time at 0.01 uM by ECG analysis (reference value: 257.2 +/-8.1 milliseconds); type: toxicity, tissue-based
Heart [9] = assay: Cardiotoxicity in Langendorff-perfused Sprague-Dawley rat heart assessed as effect on RR time at 10 uM by ECG analysis (reference value: 257.2 +/-8.1 milliseconds); type: toxicity, tissue-based
[10] = Toxicity in zebra fish embryo assessed as visual capacity changes at 1 to 100 uM […] by optokinetic reflex assay; design: species or system Danio rerio; settings: zebrafish, dose 1-100 µM
Summary of the method: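 Wildtype Tübingen larvae at 28.5 °C were exposed from 3 days old for 2 days to 1–100 µM (1, 10, 25, 50, 100) in embryo medium, against 0.1% DMSO vehicle. 8 larvae per group. Visual function was then tested by optokinetic reflex at 2 days post-treatment, on 5-day-old larvae.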

Compound	pIC50 [1]	solubility [2]	inhibition [3]	inhibition (Histone deacetylase 1 [4])	inhibition (Histone deacetylase 1 [5])	inhibition (Homo sapiens)	inhibition (Airway basal cell)	remaining at 5 µM [6]	Activity (Heart [7])	Time (Heart [8])	Time (Heart [9])	Activity [10]
CN1CCC2(CC1)c1ccccc1N(Cc1ccc(C(=O)NO)cc1)C2c1ccccc1F (racemic)	7.55	456 µM (≈ 203 µg/mL)	Active	Active	Active	Dose-Dependent Effect	Active	100%	–	–	–	–
CC1(C)c2ccccc2N(Cc2ccc(C(=O)NO)cc2)C1c1cccnc1 (racemic)	7.38	459 µM (≈ 171 µg/mL)	Active	inactive	inactive	Dose-Dependent Effect	Active	100%	238.1 bpm	255.9 ms	294.1 ms	Non-Toxic
